Experimental data taken from ChEMBL document CHEMBL3853270, “Influence of Birch Bark Triterpenes on Keratinocytes and Fibroblasts from Diabetic and Nondiabetic Donors” (2016).
Calls of active or inactive are those of the source. The calls are words filed in the database; no cut-off is given here.

How the values were obtained:
Format in all cases: functional
Keratinocyte [1] = test: Effect on pro-inflammatory related gene expression in diabetic adult human primary keratinocytes assessed as IL6 mRNA levels at 1.96 uM after 6 hrs by qPCR analysis
Fibroblast [2] = test: Effect on chemokines related gene expression in diabetic adult human primary fibroblasts assessed as WDR26 mRNA levels at 9.81 uM after 6 hrs by qPCR analysis
Keratinocyte [3] = test: Effect on transcription factor related gene expression in non-diabetic adult human primary keratinocytes assessed as JUN mRNA levels at 1.96 uM after 6 hrs by qPCR analysis
Fibroblast [4] = test: Effect on antioxidant related gene expression in non-diabetic young human primary fibroblasts assessed as NFE2L2 mRNA levels at 9.81 uM after 6 hrs by qPCR analysis
Keratinocyte [5] = test: Effect on growth factor related gene expression in non-diabetic young human primary keratinocytes assessed as GDF15 mRNA levels at 9.81 uM after 6 hrs by qPCR analysis
Outline: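 Primary human keratinocytes (nondiabetic young or adult, diabetic adult donors) were exposed to compound for 6 h, with 0.1% DMSO as solvent control. Total RNA came from 400 000 cells per sample and was assayed on a Fluidigm Biomark high-throughput qPCR chip. Results are fold change vs solvent control, from 2−4 independent experiments on two donors per group, with SD. Groups were compared by one-way ANOVA with Bonferroni post-test.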

Fibroblast [6] = test: Effect on pro-inflammatory related gene expression in diabetic adult human primary fibroblasts assessed as IL1B mRNA levels at 9.81 uM after 6 hrs by qPCR analysis
Outline: (§1)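 Primary human dermal fibroblasts (young or adult nondiabetic, adult diabetic donor) were treated for 6 h against a 0.1% DMSO solvent control. RNA from 320 000 cells per sample was measured by Fluidigm Biomark high-throughput qPCR. Values are fold change relative to solvent control, from four independent experiments, with SD. One-way ANOVA with Bonferroni post-test was applied.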

Keratinocyte [7] = test: Effect on AQP3 mRNA expression levels in non-diabetic adult human primary keratinocytes at 9.81 uM after 6 hrs by qPCR analysis
Outline: (§2)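 Primary keratinocytes from nondiabetic young and adult and diabetic adult donors; 400 000 cells per sample, 6 h exposure at 1.96 or 9.81 μM. RNA extracted and read on a high-throughput qPCR chip. Results are fold change versus 0.1% DMSO solvent control from 5−7 independent experiments over two donors per group, SD, one-way ANOVA with Bonferroni post-test.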

Keratinocyte [8] = test: Effect on pro-inflammatory related gene expression in diabetic adult human primary keratinocytes assessed as IL6 mRNA levels at 9.81 uM after 6 hrs by qPCR analysis
Fibroblast [9] = test: Effect on chemokines related gene expression in non-diabetic adult human primary fibroblasts assessed as IL8 mRNA levels at 1.96 uM after 6 hrs by qPCR analysis
Keratinocyte [10] = test: Effect on AQP3 mRNA expression levels in non-diabetic young human primary keratinocytes at 9.81 uM after 6 hrs by qPCR analysis; outline: as §2
Fibroblast [11] = test: Effect on transcription factor related gene expression in non-diabetic young human primary fibroblasts assessed as JUN mRNA levels at 1.96 uM after 6 hrs by qPCR analysis
[12] = Effect on wound healing activity in diabetic adult human primary keratinocytes assessed as upregulation of soluble E-selectin protein levels at 1.96 uM after 24 hrs by bead-based suspension array analysis; details: Keratinocyte
Keratinocyte [13] = test: Effect on AQP3 mRNA expression levels in non-diabetic adult human primary keratinocytes at 1.96 uM after 6 hrs by qPCR analysis; outline: as §2
Keratinocyte [14] = test: Effect on pro-inflammatory related gene expression in non-diabetic young human primary keratinocytes assessed as IL1R1 mRNA levels at 9.81 uM after 6 hrs by qPCR analysis
Fibroblast [15] = test: Effect on growth factors related gene expression in non-diabetic young human primary fibroblasts assessed as FGF2 mRNA levels at 9.81 uM after 6 hrs by qPCR analysis; outline: as §1
Keratinocyte [16] = test: Effect on pro-inflammatory related gene expression in non-diabetic adult human primary keratinocytes assessed as PTGS2 mRNA levels at 1.96 uM after 6 hrs by qPCR analysis
Keratinocyte [17] = test: Effect on pro-inflammatory related gene expression in diabetic adult human primary keratinocytes assessed as PTGS2 mRNA levels at 9.81 uM after 6 hrs by qPCR analysis
[18] = Effect on wound healing activity in non-diabetic adult human primary keratinocytes assessed as upregulation of MIF protein levels at 1.96 uM after 24 hrs by bead-based suspension array analysis; details: Keratinocyte
[19] = Upregulation of wound healing activity related MCP1 protein levels in non-diabetic adult human primary keratinocytes at 1.96 uM after 24 hrs by bead-based suspension array analysis; details: Keratinocyte
Keratinocyte [20] = test: Effect on MMP1 mRNA expression levels in non-diabetic adult human primary keratinocytes at 1.96 uM after 6 hrs by qPCR analysis; outline: as §2
Keratinocyte [21] = test: Effect on antiinflammatory related gene expression in non-diabetic young human primary keratinocytes assessed as NFKBIA mRNA levels at 9.81 uM after 6 hrs by qPCR analysis
Fibroblast [22] = test: Effect on pro-inflammatory related gene expression in diabetic adult human primary fibroblasts assessed as IL1R1 mRNA levels at 1.96 uM after 6 hrs by qPCR analysis; outline: as §1
Fibroblast [23] = test: Effect on growth factor related gene expression in non-diabetic adult human primary fibroblasts assessed as GDF15 mRNA levels at 9.81 uM after 6 hrs by qPCR analysis; outline: as §1
Keratinocyte [24] = test: Effect on cellular connection related gene expression in non-diabetic young human primary keratinocytes assessed as CLDN4 mRNA levels at 9.81 uM after 6 hrs by qPCR analysis
Fibroblast [25] = test: Effect on pro-inflammatory related gene expression in non-diabetic young human primary fibroblasts assessed as IL1R1 mRNA levels at 1.96 uM after 6 hrs by qPCR analysis
Fibroblast [26] = test: Effect on chemokines related gene expression in non-diabetic young human primary fibroblasts assessed as WDR26 mRNA levels at 9.81 uM after 6 hrs by qPCR analysis; outline: as §1
Fibroblast [27] = test: Effect on actin cytoskeleton in human non-diabetic primary fibroblasts assessed as formation of thin elongated cellular body at 10 nM after 2 hrs by rhodamine phalloidin-staining based fluorescence microscopic analysis
Outline: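 Subconfluent cells on glass coverslips, collagen type I coated for fibroblasts; keratinocytes starved 2 days before stimulation. Exposure 2 h, then rhodamine-phalloidin staining (1:25 in PBS) and fluorescence microscopy. Controls were DMSO as solvent and PDGF (fibroblasts) or CNF1 (keratinocytes). Where used, p38-MAPK inhibitor LN 950 (100 nM) was added 30 min beforehand.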

Keratinocyte [28] = test: Effect on pro-inflammatory related gene expression in diabetic adult human primary keratinocytes assessed as IL1R1 mRNA levels at 1.96 uM after 6 hrs by qPCR analysis
Keratinocyte [29] = test: Effect on MMP1 mRNA expression levels in diabetic adult human primary keratinocytes at 1.96 uM after 6 hrs by qPCR analysis; outline: as §2
Keratinocyte [30] = test: Effect on pro-inflammatory related gene expression in non-diabetic adult human primary keratinocytes assessed as IL1B mRNA levels at 1.96 uM after 6 hrs by qPCR analysis

C=C(C)[C@@H]1CC[C@]2(CO)CC[C@]3(C)[C@H](CC[C@@H]4[C@@]5(C)CC[C@H](O)C(C)(C)[C@@H]5CC[C@]43C)[C@@H]12 [BETULIN]
fold change (FC) (Keratinocyte [1]): 12.8
fold change (FC) (Fibroblast [2]): 1.2
fold change (FC) (Keratinocyte [3]): 1.3
fold change (FC) (Fibroblast [4]): 1.4
fold change (FC) (Keratinocyte [5]): 1.1
fold change (FC) (Fibroblast [6]): 2.9
fold change (FC) (Keratinocyte [7]): 0.8
fold change (FC) (Keratinocyte [8]): 26
fold change (FC) (Fibroblast [9]): 702
fold change (FC) (Keratinocyte [10]): 1.1
fold change (FC) (Fibroblast [11]): 1
Activity [12]: Active
fold change (FC) (Keratinocyte [13]): 0.8
fold change (FC) (Keratinocyte [14]): 1
fold change (FC) (Fibroblast [15]): 1.8
fold change (FC) (Keratinocyte [16]): 1
fold change (FC) (Keratinocyte [17]): 2.2
Activity [18]: Active
Activity [19]: Active
fold change (FC) (Keratinocyte [20]): 1
fold change (FC) (Keratinocyte [21]): 1.6
fold change (FC) (Fibroblast [22]): 1.7
fold change (FC) (Fibroblast [23]): 3.2
fold change (FC) (Keratinocyte [24]): 1.9
fold change (FC) (Fibroblast [25]): 3.7
fold change (FC) (Fibroblast [26]): 1.4
Activity (Fibroblast [27]): Active
fold change (FC) (Keratinocyte [28]): 0.8
fold change (FC) (Keratinocyte [29]): 1.2
fold change (FC) (Keratinocyte [30]): 0.8
